Experimental data from PMC6557127 (Journal of molecular and cellular cardiology, 2019).

Key:
[1] = target: natriuretic peptide clearance receptor (NPRC), tagged with green fluorescence protein (UniProt P17342); experiment: AlphaScreen or HTRF
[2] = test system: human cardiac fibroblasts (HCFs); experiment: Differentiation to myofibroblasts; assay type: cell-based; conditions: 10^−6 M, TGFβ−1 5 ng/mL
Summary of the method: (§1)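 Fibroblasts were serum-starved in 0.01% FBS for 48 h, then given TGFβ-1 (5 ng/ml) with or without test compound (10−6 M) for 24, 48 and 72 h. For immunostaining, cells were fixed in 4% formaldehyde, permeabilised with 0.2% Triton X-100, and stained with anti-α-SMA (1:200, 4 °C overnight), a Texas Red secondary and DAPI; confocal images were scored as corrected total cell fluorescence. For western blots, NP-40 lysates were probed for α-SMA and normalised to GAPDH.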

[3] = Blood pressure and renal function with acute IV infusion; assay type: in vivo, Fischer rats; conditions: mean ± SEM, n=4/group; for UV (urine flow): 60 min clearance; for UNaV (urinary sodium excretion rate): flame photometry; for GFR (glomerular filtration rate): inulin clearance; for ΔMAP (change in mean arterial pressure): normal rats
Summary of the method: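 Male Fischer rats (about 2 months, 200–250 g) under isoflurane (2–3% in oxygen) had jugular vein, carotid artery and bladder catheters. After 30 min equilibration with IV inulin and saline, test compound or 0.9% saline vehicle was infused IV with inulin for 75 min, including a 15 min lead-in. BP was recorded and urine collected over a 60 min clearance period. Urinary sodium was measured by flame photometry and inulin by anthrone; GFR was taken from inulin clearance. n=4/group.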

Plasma CNP-like levels = assay type: in vivo, Fischer rats; conditions: low, medium and high dose (4.55, 45.5, 455 pmol/kg/min) IV infusion 75 min, normal rats, RIA, n=4/group
Summary of the method: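 They then received a 75 min continuous IV infusion (15 min lead-in) of native peptide, analogue or 0.9% saline vehicle with inulin. Infusion rate was weight-adjusted. Blood was taken after the 60 min clearance period. A non-equilibrium RIA used a CNP-sequence antibody (standard curve 0.5–128 pg; <1% cross-reactivity with ANP, BNP).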

[4] = test system: human renal fibroblasts (HRFs); experiment: cGMP generation in human primary renal fibroblasts; assay type: cell-based
Summary of the method: (§2)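 Primary human cardiac and renal fibroblasts, checked for purity by vimentin staining, were used at passages 4–8. Cells grown to 80% confluency were treated for 10 min with buffer (HBSS, 0.1% BSA, 2 mM HEPES, 0.5 mM IBMX) alone or with test compound at 10−8, 10−7 or 10−6 M. Cells were washed in PBS and lysed in 0.1 M HCl, and intracellular cGMP was measured by ELISA.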

[5] = test system: human cardiac fibroblasts (HCFs); experiment: cGMP generation in human primary cardiac fibroblasts; assay type: cell-based; conditions: 10^−8, 10^−7 and 10^−6 M, 10 min, 0.5 mM IBMX, cGMP ELISA, vs vehicle
Summary of the method: as §2

[6] = test system: human renal fibroblasts (HRFs); experiment: Live-cell real-time proliferation imaging; assay type: cell-based; conditions: 10^−6 M, similar to vehicle (Supplemental Table 1)
parental HEK293 cells = experiment: cGMP generation in parental; assay type: cell-based, human; conditions: levels similar to vehicle treatment (Supplemental Figure 2)
Summary of the method: (§3)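 HEK293 cells stably expressing human pGC-A or pGC-B, or parental cells, were kept in DMEM with 10% FBS and 250 ug/ml G418. Cells were grown overnight to 80–90% confluency. They were treated for 10 min with serial concentrations (10−10 to 10−6 M) in HBSS containing 0.1% BSA, 2 mM HEPES and 0.5 mM IBMX; buffer alone served as vehicle. After a PBS wash and lysis in 0.1 M HCl, intracellular cGMP was measured by ELISA.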

[7] = test system: human cardiac fibroblasts (HCFs); experiment: Live-cell real-time proliferation imaging; assay type: cell-based; conditions: 10^−6 M, similar to vehicle (Supplemental Table 1)
[8] = test system: human renal fibroblasts (HRFs); experiment: Differentiation to myofibroblasts; assay type: cell-based; conditions: 10^−6 M, TGFβ−1 5 ng/mL
Summary of the method: as §1

[9] = test system: human renal fibroblasts (HRFs); experiment: Fibroblast proliferation quantified by cell counting, HRFs; assay type: cell-based; conditions: 10^−6 M, TGFβ−1 5 ng/ml, 72 hours, trypan blue, Cedex XS Analyzer (Supplemental Table 2)
Summary of the method: (§4)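 Fibroblasts at passages 4–8, purity checked by vimentin immunostaining, were counted, seeded in complete medium and held overnight at 37 °C, 5% CO2. Medium was replaced with fresh medium containing TGFβ-1 (5 ng/ml) alone or with test compound (10−8, 10−7 or 10−6 M) for 8 or 72 h. Cells were then trypsinized, stained with 0.2% trypan blue and counted on an automated analyzer.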

human pGC-B receptor = target: T1, human pGC-B receptor (Homo sapiens, UniProt P20594); experiment: cGMP generation in HEK293 cells overexpressing human pGC-B; assay type: cell-based; conditions: 10 min; for cGMP generation in HEK293 pGC-B cells compared to vehicle: 10^−8.5 to 10^−6 M, 0.5 mM IBMX, intracellular cGMP ELISA, triplicate
T1 sequence (P20594 23-1047): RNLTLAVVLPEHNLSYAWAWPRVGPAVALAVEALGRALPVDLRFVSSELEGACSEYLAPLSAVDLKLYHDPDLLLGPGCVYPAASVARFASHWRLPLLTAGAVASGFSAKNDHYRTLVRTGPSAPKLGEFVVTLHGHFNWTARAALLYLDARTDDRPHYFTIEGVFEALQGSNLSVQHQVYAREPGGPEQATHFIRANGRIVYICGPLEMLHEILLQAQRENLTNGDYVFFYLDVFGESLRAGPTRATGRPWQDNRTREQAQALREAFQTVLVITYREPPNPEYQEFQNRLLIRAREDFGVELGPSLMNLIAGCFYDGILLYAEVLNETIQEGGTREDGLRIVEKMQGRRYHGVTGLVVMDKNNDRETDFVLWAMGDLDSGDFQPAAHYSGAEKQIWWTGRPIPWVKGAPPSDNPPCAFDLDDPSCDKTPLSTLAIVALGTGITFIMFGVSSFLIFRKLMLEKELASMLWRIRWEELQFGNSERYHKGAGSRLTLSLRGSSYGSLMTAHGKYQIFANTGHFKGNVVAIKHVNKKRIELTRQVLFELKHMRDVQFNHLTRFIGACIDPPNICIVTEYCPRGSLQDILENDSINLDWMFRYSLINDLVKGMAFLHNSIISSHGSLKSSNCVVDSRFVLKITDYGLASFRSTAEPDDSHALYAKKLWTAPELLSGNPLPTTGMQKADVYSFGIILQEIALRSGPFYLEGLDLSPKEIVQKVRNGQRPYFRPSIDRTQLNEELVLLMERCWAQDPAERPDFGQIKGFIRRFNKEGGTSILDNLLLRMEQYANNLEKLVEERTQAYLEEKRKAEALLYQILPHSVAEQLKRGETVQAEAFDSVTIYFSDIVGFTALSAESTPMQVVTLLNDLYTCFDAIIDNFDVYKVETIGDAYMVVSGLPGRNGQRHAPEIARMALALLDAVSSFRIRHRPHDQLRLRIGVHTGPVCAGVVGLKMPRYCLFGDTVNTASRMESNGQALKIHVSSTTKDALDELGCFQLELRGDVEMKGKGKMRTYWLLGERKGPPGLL
Summary of the method: as §3

[10] = test system: human cardiac fibroblasts (HCFs); experiment: Fibroblast proliferation quantified by cell counting, HCFs; assay type: cell-based; conditions: 10^−6 M, TGFβ−1 5 ng/ml, 72 hours, trypan blue, Cedex XS Analyzer (Supplemental Table 2)
Summary of the method: as §4

human pGC-A receptor = target: T2, human pGC-A receptor (Homo sapiens, UniProt P16066); experiment: cGMP generation in HEK293 cells overexpressing human pGC-A; assay type: cell-based; conditions: mean±SEM
T2 sequence (P16066 33-1061): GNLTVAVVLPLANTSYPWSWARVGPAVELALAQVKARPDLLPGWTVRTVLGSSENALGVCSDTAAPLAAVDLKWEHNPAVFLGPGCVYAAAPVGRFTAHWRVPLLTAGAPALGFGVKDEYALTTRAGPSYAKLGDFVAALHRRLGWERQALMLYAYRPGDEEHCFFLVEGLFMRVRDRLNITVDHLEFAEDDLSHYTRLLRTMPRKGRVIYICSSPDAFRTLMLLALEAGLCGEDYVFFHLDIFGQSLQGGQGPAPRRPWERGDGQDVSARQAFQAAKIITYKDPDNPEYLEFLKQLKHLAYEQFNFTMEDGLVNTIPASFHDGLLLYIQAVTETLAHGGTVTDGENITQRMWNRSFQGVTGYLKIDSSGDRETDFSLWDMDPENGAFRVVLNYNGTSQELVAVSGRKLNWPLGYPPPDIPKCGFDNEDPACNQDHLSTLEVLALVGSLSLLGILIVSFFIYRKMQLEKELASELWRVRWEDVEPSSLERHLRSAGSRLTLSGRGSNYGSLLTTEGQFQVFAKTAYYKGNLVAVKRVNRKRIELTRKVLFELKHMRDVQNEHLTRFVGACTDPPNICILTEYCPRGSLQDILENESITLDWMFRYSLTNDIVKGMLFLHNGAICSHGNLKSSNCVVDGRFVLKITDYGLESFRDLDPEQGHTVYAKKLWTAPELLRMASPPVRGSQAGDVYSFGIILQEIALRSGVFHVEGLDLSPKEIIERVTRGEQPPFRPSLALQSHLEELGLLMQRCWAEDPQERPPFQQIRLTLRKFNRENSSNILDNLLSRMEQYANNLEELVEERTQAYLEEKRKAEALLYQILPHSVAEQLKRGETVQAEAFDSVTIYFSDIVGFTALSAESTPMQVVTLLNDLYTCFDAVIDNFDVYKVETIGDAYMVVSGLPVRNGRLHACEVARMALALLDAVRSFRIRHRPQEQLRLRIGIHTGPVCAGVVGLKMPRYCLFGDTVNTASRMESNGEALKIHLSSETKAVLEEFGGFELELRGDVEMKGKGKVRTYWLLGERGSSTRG
Summary of the method: as §3

[11] = 48 and 72 hours (data not shown)
[12] = 24 hours, immunostaining and western blotting
[13] = High = 455 pmol/kg/min IV infusion
[14] = Low = 4.55 pmol/kg/min IV infusion
[15] = Medium = 45.5 pmol/kg/min IV infusion

Chain of natriuretic peptide clearance receptor (NPRC), tagged with green fluorescence protein (P17342 27-541): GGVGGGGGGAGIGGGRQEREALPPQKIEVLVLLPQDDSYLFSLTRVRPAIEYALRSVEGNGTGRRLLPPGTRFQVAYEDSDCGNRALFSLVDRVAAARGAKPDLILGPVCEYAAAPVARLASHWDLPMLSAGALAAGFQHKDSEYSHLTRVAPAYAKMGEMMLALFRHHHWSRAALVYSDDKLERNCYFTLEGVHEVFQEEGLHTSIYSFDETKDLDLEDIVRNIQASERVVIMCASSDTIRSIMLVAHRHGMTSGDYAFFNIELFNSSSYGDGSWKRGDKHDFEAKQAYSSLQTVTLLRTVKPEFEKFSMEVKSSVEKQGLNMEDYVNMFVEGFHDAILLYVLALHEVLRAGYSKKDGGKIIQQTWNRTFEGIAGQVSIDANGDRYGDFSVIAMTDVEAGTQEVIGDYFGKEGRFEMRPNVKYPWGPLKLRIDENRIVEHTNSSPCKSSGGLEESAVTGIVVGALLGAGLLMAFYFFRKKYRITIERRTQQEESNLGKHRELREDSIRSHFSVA

Substance: C53, the 53-AA intermediate form of proCNP processing (peptide)
- AlphaScreen signal [1]: 200

Substance: NH2 - DLRVDTKSRAAWARLLQEHPNARKYKGANKKGLSKGCFGLKLDRIGSMSGLGC – COOH [C53]
- Reduction of differentiation of HCFs to myofibroblasts [2, 11]: not sustained
- Differentiation of HCFs to myofibroblasts (α-SMA expression) [2, 12]: significantly reduced the differentiation
- UV (urine flow) [3, 13]: 13.5 ± 2.0 µL/min
- UNaV (urinary sodium excretion rate) [3, 13]: 1.1±0.3 uEq/min
- GFR (glomerular filtration rate) [3, 13]: 1.1 ± 0.2 mL/min
- ΔMAP (change in mean arterial pressure) [3, 13]: −3.7±2.6 mmHg
- UV (urine flow) [3, 14]: 13.3 ± 2.0 µL/min
- UNaV (urinary sodium excretion rate) [3, 14]: 0.9±0.2 uEq/min
- GFR (glomerular filtration rate) [3, 14]: 1.2 ± 0.1 mL/min
- ΔMAP (change in mean arterial pressure) [3, 14]: −0.5±1.0 mmHg
- UV (urine flow) [3, 15]: 11.3 ± 0.8 µL/min
- UNaV (urinary sodium excretion rate) [3, 15]: 1.0±0.1 uEq/min
- GFR (glomerular filtration rate) [3, 15]: 1.5 ± 0.1 mL/min
- ΔMAP (change in mean arterial pressure) [3, 15]: −1.4±1.1 mmHg
- Plasma CNP-like levels (CLL) (Plasma CNP-like levels): increased plasma CLL levels in a dose-dependent manner
- Intracellular cGMP in HRFs ([4]; 10^−8, 10^−7 and 10^−6 M, 10 min, 0.5 mM IBMX, cGMP ELISA, vs vehicle, dose-dependent): increased intracellular cGMP levels
- cGMP values in HRFs compared to HCFs ([4]; ratio HRFs/HCFs): 16 fold
- Intracellular cGMP in HCFs [5]: increased intracellular cGMP levels
- HRFs proliferation in the absence of TGFβ−1 stimulation [6]: had no effect on proliferation
- cGMP generation in parental HEK293 cells (parental HEK293 cells): did not generate cGMP
- HCFs proliferation in the absence of TGFβ−1 stimulation [7]: had no effect on proliferation
- Reduction of differentiation of HRFs to myofibroblasts [8, 11]: not sustained
- Differentiation of HRFs to myofibroblasts (α-SMA expression) [8, 12]: significantly reduced the differentiation
- TGFβ−1 induced HRFs proliferation by cell counting [9]: suppressed TGFβ−1 induced proliferation
- cGMP generation in HEK293 pGC-B cells compared to vehicle (human pGC-B receptor): significant cGMP generation
- pGC-B receptor potency compared to CNP (human pGC-B receptor; HEK293 pGC-B cells, 10^−10 to 10^−6 M, cGMP ELISA): no difference observed
- TGFβ−1 induced HCFs proliferation by cell counting [10]: suppressed TGFβ−1 induced proliferation

Substance: NH2-GLSKGCFGLKLDRIGSMSGLGC-COOH [CNP, C-type natriuretic peptide, reference compound]
- UV (urine flow) [3, 13]: 9.8 ± 0.3 µL/min
- UNaV (urinary sodium excretion rate) [3, 13]: 0.9±0.1 uEq/min
- GFR (glomerular filtration rate) [3, 13]: 1.3 ± 0.1 mL/min
- UV (urine flow) [3, 14]: 11.3 ± 1.0 µL/min
- UNaV (urinary sodium excretion rate) [3, 14]: 0.8±0.1 uEq/min
- GFR (glomerular filtration rate) [3, 14]: 1.2 ± 0.1 mL/min
- ΔMAP (change in mean arterial pressure) [3, 14]: −0.9±0.9 mmHg
- UV (urine flow) [3, 15]: 10.0 ± 0.9 µL/min
- UNaV (urinary sodium excretion rate) [3, 15]: 0.7±0.1 uEq/min
- GFR (glomerular filtration rate) [3, 15]: 1.2 ± 0.2 mL/min
- ΔMAP (change in mean arterial pressure) [3, 15]: −1.9±0.5 mmHg
- Plasma CNP-like levels (CLL) (Plasma CNP-like levels): increased plasma CLL levels in a dose-dependent manner
- cGMP generation in parental HEK293 cells (parental HEK293 cells): did not generate cGMP
- cGMP generation in HEK293 pGC-B cells compared to vehicle (human pGC-B receptor): significant cGMP generation

Substance: b-type natriuretic peptide [BNP]
- cGMP in HEK293 pGC-A cells (human pGC-A receptor; 10^−6 M): 1028±73 pmol/mL
- cGMP in HEK293 pGC-A cells (human pGC-A receptor; 10^−8 M): 385±66 pmol/mL
- cGMP in HEK293 pGC-A cells (human pGC-A receptor; 10^−10 M): 5±1 pmol/mL
